In test [1] the target is T1, Tyrosine-protein kinase JAK2 (Homo sapiens, UniProt O60674). The test can be described thus: Inhibition of N-terminal His-tagged human JAK2 catalytic domain (826 to 1132 resiudes) expressed in baculovirus expression system at 100 nM using FAM-labeled peptide as substrate preincubated for 10 mins followed by substrate addition measured after 1 hr in presence of ATP by mobility shift assay relative to control. Put shortly:
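Single-concentration (100 nM) percent inhibition in the mobility-shift JAK2 assay. Enzyme was preincubated with compound for 10 min at room temperature in HEPES pH 7.5/Brij-35 buffer. FAM-peptide and ATP were then added and the reaction run for 1 h at 28 °C before EDTA stop. Inhibition = (max−conversion)/(max−min)×100. Each compound was tested at least twice and the values averaged.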

The next test deals with HEL. Description: Antiproliferative activity against human HEL cells assessed as growth inhibition after 72 hrs by CCK-8 assay. The test is classed as functional. Summed up:
(§1)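 CCK-8 viability readout. Cells were cultured in RPMI 1640 with 10% FBS and 1% penicillin/streptomycin and seeded at 3000 (HEL), 5000 (MV4-11) or 3000 (HL60) cells/well. Increasing compound concentrations were applied for 72 h, then CCK-8 was added for a further 3 h and absorbance read at 450 nm. Inhibition = (1−A_sample/A_control)×100, normalized to DMSO controls. Value is the mean of three independent measurements, obtained by curve fitting.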

The next test concerns MV4-11. The test can be described thus: Antiproliferative activity against human MV4-11 cells assessed as growth inhibition after 72 hrs by CCK-8 assay. Particulars: MV4-11, 72 h. The test is classed as functional. Put shortly: as §1
In the next test the test system is HL-60. Description: Antiproliferative activity against human HL60 cells assessed as growth inhibition after 72 hrs by CCK-8 assay. The test is classed as functional. Particulars: HL-60, 72 h. Summed up: as §1
In test [2] the target is T1, Tyrosine-protein kinase JAK2. The test can be described thus: Inhibition of N-terminal His-tagged human JAK2 catalytic domain (826 to 1132 resiudes) expressed in baculovirus expression system using FAM-labeled peptide as substrate preincubated for 10 mins followed by substrate addition measured after 1 hr in presence of ATP by mobility shift assay. Put shortly:
(§2)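 Caliper mobility-shift assay with recombinant kinase in 50 mM HEPES pH 7.5, 0.0015% Brij-35. Compound was diluted from DMSO and preincubated with enzyme for 10 min at room temperature. FAM-labeled peptide plus ATP was then added and the reaction run for 1 h at 28 °C. It was stopped with an EDTA (50 mM) buffer. Conversion gave percent inhibition relative to max/min controls, and IC50 came from a four-parameter Hill fit. Duplicate wells were used.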

The target in test [3] is T2, Receptor-type tyrosine-protein kinase FLT3 (Homo sapiens, UniProt P36888).
T2 sequence (P36888 whole entry): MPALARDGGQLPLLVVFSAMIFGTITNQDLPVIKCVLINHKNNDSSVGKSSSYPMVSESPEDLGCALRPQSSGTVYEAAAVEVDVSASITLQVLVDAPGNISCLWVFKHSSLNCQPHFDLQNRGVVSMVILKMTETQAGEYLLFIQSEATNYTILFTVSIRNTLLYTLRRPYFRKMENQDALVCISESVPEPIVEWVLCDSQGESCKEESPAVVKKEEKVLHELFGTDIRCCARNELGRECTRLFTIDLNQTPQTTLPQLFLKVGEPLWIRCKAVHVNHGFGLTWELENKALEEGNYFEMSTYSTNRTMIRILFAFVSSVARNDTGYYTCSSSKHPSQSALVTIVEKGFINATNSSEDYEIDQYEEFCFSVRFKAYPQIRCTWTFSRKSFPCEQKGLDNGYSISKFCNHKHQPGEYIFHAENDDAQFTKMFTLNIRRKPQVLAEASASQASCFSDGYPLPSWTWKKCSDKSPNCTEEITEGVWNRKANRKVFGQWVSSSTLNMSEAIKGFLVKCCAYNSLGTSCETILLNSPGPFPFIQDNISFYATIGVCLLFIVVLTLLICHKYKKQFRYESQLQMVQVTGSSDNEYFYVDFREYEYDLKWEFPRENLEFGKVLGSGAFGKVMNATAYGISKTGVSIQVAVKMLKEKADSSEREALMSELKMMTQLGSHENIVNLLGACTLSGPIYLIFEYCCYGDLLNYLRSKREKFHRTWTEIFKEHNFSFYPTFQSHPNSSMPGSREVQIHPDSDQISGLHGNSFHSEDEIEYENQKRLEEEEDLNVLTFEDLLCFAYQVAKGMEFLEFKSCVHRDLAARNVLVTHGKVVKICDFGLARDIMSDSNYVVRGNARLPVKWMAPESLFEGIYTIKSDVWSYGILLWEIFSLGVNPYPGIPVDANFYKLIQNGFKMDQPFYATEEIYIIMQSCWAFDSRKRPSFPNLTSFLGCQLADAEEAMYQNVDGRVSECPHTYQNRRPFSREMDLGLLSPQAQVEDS
Description: Inhibition of N-terminal GST-tagged human FLT3 cytoplasmic domain (564 to 993 residues) expressed in baculovirus expression system musing FAM-labeled peptide as substrate preincubated for 10 mins followed by substrate addition measured after 1 hr in presence of ATP by mobility shift assay. Summed up:
as §2

Test [4] addresses Receptor-type tyrosine-protein kinase FLT3 (Homo sapiens) (UniProt P36888). Particulars: at 100 nM.

Data on two molecules can be found in ChEMBL document CHEMBL4359878, “Discovery of 4-piperazinyl-2-aminopyrimidine derivatives as dual inhibitors of JAK2 and FLT3” (Eur J Med Chem, 2019).

T1 sequence (O60674 whole entry, the tested form may be a part): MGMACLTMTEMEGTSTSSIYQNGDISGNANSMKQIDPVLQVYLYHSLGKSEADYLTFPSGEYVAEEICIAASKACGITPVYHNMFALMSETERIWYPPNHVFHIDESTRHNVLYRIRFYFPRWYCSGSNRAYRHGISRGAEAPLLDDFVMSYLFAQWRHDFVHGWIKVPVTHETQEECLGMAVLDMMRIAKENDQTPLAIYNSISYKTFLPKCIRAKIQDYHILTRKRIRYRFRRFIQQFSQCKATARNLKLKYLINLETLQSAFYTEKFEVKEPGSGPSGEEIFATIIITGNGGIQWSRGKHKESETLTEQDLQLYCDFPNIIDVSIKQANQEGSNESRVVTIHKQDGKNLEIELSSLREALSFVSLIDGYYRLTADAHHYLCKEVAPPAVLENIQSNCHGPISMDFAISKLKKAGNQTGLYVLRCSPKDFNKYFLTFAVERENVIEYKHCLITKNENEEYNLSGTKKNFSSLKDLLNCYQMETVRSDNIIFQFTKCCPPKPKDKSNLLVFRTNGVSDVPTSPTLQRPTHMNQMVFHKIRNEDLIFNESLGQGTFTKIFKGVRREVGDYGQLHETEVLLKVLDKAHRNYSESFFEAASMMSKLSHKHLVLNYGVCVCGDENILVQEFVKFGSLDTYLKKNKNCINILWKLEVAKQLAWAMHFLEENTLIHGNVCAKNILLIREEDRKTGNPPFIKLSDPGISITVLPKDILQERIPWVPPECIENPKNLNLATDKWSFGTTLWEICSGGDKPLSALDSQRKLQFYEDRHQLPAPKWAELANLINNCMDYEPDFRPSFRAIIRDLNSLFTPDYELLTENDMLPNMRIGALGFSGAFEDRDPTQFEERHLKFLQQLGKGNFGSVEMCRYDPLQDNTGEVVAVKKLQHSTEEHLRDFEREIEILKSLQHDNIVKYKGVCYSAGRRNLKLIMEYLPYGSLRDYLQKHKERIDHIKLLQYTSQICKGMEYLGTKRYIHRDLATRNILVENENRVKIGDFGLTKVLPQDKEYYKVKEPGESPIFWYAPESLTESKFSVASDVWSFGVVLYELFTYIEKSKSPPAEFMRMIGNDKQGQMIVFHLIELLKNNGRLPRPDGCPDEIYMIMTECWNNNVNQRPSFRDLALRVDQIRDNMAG

For the molecule `NS(=O)(=O)c1ccc(NC(=O)N2CCN(c3ccnc(Nc4ccc(N5CCOCC5)cc4)n3)CC2)cc1`, the figures for the inhibition in test [1] and in test [4] were 86% and 79.7%, respectively. The GI50 with HEL, in the test with MV4-11 and in the test with HL-60 was greater than 50 µM throughout. Moreover, the values for the IC50 in test [2] and in test [3] were 9.3 nM and 30 nM, respectively.

In the case of `NC(=O)c1ccc(NC(=O)N2CCN(c3ccnc(Nc4ccc(N5CCOCC5)cc4)n3)CC2)cc1`, the inhibition in test [1] came out at 86.3%; in test [4], 81.1%. The GI50 in the test on HEL, with MV4-11 and in the test with HL-60 was greater than 50 µM each time. Also, the half-inhibitory concentration (IC50) in test [2] stood at 11 nM; in test [3], 21 nM.
